Results published in ChEMBL document CHEMBL5030552, “Computational Design of Potent D-Peptide Inhibitors of SARS-CoV-2” (J Med Chem, 2021).

Assays:
Spike glycoprotein = Spike glycoprotein (Severe acute respiratory syndrome coronavirus 2, UniProt P0DTC2); test: Binding affinity to SARS-CoV-2 spike protein receptor-binding domain by biolayer interferometry (BLI) assay
Procedure, shortened: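 BLI was run at 25 °C with shaking at 1000 rpm. His-tagged RBD (200 nM) was loaded on Ni-NTA sensors, then peptides were applied at several concentrations, and dissociation was read in baseline wells. Signals were referenced against His-tagged SUMO and RBD-only sensors. Subtracted curves were fitted for ka, kd and Kd.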

[1] = Stability of the compound in proteinase K (unknown origin) in presence of serum assessed as loss of peptide measured after 2.5 hr; assay type: ADME; conditions: read-out: Drug degradation
SARS-CoV-2 = test: Antiviral activity against SARS-CoV-2 assessed as neutralization viral infection in Vero cells by measuring cytopathic effect incubated for 4 days by crystal violet staining based assay; assay type: functional, organism-based; conditions: Severe acute respiratory syndrome coronavirus 2, Vero, 96 h
Vero = test: Cytotoxicity against African green monkey Vero cells assessed as viable cells measured by MTS assay; assay type: cell-based; conditions: chlorocebus sabaeus
Procedure, shortened: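 Vero cells (1.5 × 10⁴/well, 24 h growth) were exposed in the neutralization-assay format without virus. Peptides were twofold-diluted from 100 to 0.1953 μM from DMSO stocks diluted in PBS. Viability was read with MTS.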

Compound	Kd (Spike glycoprotein)	metabolised at 2.5 h [1]	IC50 (SARS-CoV-2)	Activity (Vero)
CC[C@@H](C)[C@@H](NC(=O)[C@@H](Cc1cnc[nH]1)NC(=O)[C@H](NC(=O)[C@@H](CCC(=O)O)NC(=O)[C@@H](CCC(=O)O)NC(=O)[C@@H](CCSC)NC(=O)[C@@H](CC(C)C)NC(=O)[C@@H](C)NC(=O)[C@@H](Cc1ccc(O)cc1)NC(=O)[C@@H](CC(C)C)NC(=O)[C@@H](C)NC(=O)[C@H](NC(=O)[C@@H](CCC(N)=O)NC(=O)[C@H](N)CC(C)C)[C@H](C)O)[C@H](C)CC)C(=O)N[C@H](C)C(=O)N[C@H](C)C(=O)N[C@H](CC(C)C)C(=O)N[C@H](CCC(=O)O)C(=O)N[C@H](CCCCN)C(=O)N[C@@H](C(=O)N[C@H](Cc1c[nH]c2ccccc12)C(=O)N[C@@H](C(=O)N[C@H](C)C(=O)N[C@H](CC(C)C)C(=O)N[C@H](CCCNC(=N)N)C(=O)N[C@H](Cc1cnc[nH]1)C(=O)N[C@H](CCC(N)=O)C(=O)N[C@H](Cc1ccc(O)cc1)C(=O)N[C@@H](C(=O)O)[C@H](C)O)[C@H](C)O)[C@H](C)O	31 nM	82.9%	6560 nM	Non-Toxic
CC[C@@H](C)[C@@H](NC(=O)CNC(=O)[C@@H](CC(C)C)NC(=O)CNC(=O)[C@@H](CCCCN)NC(=O)CNC(=O)[C@@H](CC(=O)O)NC(=O)[C@@H](Cc1ccccc1)NC(=O)[C@H](N)CCCNC(=N)N)C(=O)N[C@H](Cc1ccc(O)cc1)C(=O)N[C@H](CCC(N)=O)C(=O)N[C@H](Cc1ccc(O)cc1)C(=O)N[C@H](CCSC)C(=O)N[C@H](CCC(=O)O)C(=O)N[C@H](CCC(=O)O)C(=O)N[C@@H](C(=O)N[C@H](CCC(=O)O)C(=O)N[C@H](Cc1cnc[nH]1)C(=O)N[C@H](C)C(=O)N[C@H](C)C(=O)N[C@H](CO)C(=O)N[C@H](CCCNC(=N)N)C(=O)N[C@H](Cc1ccccc1)C(=O)N[C@H](C)C(=O)N[C@H](Cc1ccc(O)cc1)C(=O)N[C@H](Cc1ccccc1)C(=O)N[C@H](Cc1ccccc1)C(=O)N[C@H](Cc1ccc(O)cc1)C(=O)N[C@H](CCC(N)=O)C(=O)N[C@H](Cc1cnc[nH]1)C(=O)N[C@H](CC(C)C)C(=O)N[C@H](C)C(=O)O)[C@H](C)CC	29 nM	87.5%	5760 nM	Non-Toxic
CC[C@@H](C)[C@@H](N)C(=O)N[C@H](CC(N)=O)C(=O)N[C@H](CCC(N)=O)C(=O)N[C@H](Cc1ccc(O)cc1)C(=O)N[C@H](CCSC)C(=O)N[C@H](CCC(=O)O)C(=O)N[C@H](CCC(=O)O)C(=O)N[C@@H](C(=O)N[C@H](CCC(=O)O)C(=O)N[C@H](Cc1cnc[nH]1)C(=O)N[C@H](C)C(=O)N[C@H](C)C(=O)N[C@H](CO)C(=O)N[C@H](CCCNC(=N)N)C(=O)N[C@H](Cc1ccccc1)C(=O)N[C@H](C)C(=O)N[C@H](Cc1ccc(O)cc1)C(=O)N[C@H](Cc1ccccc1)C(=O)N[C@H](Cc1ccccc1)C(=O)N[C@H](Cc1ccc(O)cc1)C(=O)N[C@H](CCC(N)=O)C(=O)N[C@H](Cc1cnc[nH]1)C(=O)N[C@H](CC(C)C)C(=O)N[C@H](C)C(=O)O)[C@H](C)CC	105 nM	–	–	–
